Assay results from ChEMBL document CHEMBL4627291, “A bicyclic pentapeptide-based highly potent and selective pan-SIRT1/2/3 inhibitor harboring Nε-thioacetyl-lysine” (Bioorg Med Chem, 2020).

How the values were obtained:
[1] = target: T1, NAD-dependent protein deacetylase sirtuin-1 (Homo sapiens, UniProt Q96EB6); experiment: Inhibition of His6/GST-tagged human SIRT1 deacetylation activity using SIRT1 acetyl-lysine as substrate in presence of beta-NAD+ after 10 mins by reversed-phase HPLC analysis
T1 sequence (Q96EB6 whole entry): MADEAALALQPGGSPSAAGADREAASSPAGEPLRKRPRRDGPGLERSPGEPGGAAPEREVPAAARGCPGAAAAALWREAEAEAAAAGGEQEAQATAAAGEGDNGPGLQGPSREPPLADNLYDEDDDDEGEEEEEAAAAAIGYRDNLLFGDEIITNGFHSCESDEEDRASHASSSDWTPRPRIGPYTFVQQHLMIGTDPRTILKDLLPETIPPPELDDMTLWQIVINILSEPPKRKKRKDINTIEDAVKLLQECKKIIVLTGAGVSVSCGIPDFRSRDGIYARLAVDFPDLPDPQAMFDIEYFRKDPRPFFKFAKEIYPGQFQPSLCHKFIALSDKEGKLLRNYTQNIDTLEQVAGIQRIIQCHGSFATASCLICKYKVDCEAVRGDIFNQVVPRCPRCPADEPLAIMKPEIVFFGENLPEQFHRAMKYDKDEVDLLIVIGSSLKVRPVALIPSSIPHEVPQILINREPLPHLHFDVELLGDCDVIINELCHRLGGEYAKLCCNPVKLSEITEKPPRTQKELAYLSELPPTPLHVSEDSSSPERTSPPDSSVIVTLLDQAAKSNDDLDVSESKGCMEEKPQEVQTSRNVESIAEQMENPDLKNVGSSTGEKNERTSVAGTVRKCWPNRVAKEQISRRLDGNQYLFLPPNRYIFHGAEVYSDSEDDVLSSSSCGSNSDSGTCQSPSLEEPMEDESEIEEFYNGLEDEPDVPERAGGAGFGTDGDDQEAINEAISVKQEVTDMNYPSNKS
Outline: (§1)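 Buffer: 50 mM Hepes pH 8.0, 137 mM NaCl, 2.7 mM KCl, 1 mM MgCl₂, 1 mM DTT, 0.5 mM β-NAD⁺, p53 380-384 K382-acetyl pentapeptide. SIRT1 runs use 0.3 mM peptide, 320 nM His₆- or GST-SIRT1, 10 min. SIRT2 runs use 0.39 mM peptide, 309 nM His₆-SIRT2, 12 min. Reactions run at 37 °C, quenched with HCl/acetic acid, read by C18 HPLC at 214 nm, turnover <10%. IC50 from Dixon plots.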

[2] = target: T2, NAD-dependent protein deacetylase sirtuin-2 (Homo sapiens, UniProt Q8IXJ6); experiment: Inhibition of His6-tagged human SIRT2 deacetylation activity using SIRT1 acetyl-lysine as substrate in presence of beta-NAD+ after 12 mins by reversed-phase HPLC analysis; outline: as §1
T2 sequence (Q8IXJ6 whole entry): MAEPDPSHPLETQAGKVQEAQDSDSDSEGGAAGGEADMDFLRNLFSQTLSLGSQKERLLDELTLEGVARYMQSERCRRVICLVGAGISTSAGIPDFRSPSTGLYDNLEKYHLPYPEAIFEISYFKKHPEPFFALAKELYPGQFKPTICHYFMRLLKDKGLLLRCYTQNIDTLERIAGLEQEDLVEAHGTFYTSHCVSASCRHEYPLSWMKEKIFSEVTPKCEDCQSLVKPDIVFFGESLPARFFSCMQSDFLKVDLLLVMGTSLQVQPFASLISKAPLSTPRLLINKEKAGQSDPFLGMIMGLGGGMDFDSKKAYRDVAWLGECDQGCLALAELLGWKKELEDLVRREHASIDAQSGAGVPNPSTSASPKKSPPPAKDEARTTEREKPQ

[3] = target: T3, NAD-dependent protein deacetylase sirtuin-3, mitochondrial (Homo sapiens, UniProt Q9NTG7); experiment: Inhibition of His6-tagged human SIRT3 deacetylation activity using SIRT3 acetyl-lysine as substrate substrate in presence of beta-NAD+ after 10 mins by reversed-phase HPLC analysis
T3 sequence (Q9NTG7 whole entry): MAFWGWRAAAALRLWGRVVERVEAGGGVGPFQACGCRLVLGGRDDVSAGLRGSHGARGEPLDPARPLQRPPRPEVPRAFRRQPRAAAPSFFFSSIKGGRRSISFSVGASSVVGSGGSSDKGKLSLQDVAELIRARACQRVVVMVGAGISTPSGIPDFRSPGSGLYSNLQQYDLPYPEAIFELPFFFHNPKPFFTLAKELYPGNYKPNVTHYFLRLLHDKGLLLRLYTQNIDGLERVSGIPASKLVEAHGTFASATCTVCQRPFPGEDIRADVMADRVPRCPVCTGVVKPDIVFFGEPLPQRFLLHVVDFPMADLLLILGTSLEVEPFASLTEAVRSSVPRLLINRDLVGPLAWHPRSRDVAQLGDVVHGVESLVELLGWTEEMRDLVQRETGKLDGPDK

[4] = target: NAD-dependent protein deacylase sirtuin-5, mitochondrial (Homo sapiens, UniProt Q9NXA8); experiment: Inhibition of His6-tagged human SIRT5 desuccinylation activity using succinyl-lysine as substrate in presence of beta-NAD+ after 5 mins by reversed-phase HPLC analysis; settings: in the assay text read “GST-tagged” for “His6-tagged”
Outline: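 GST-SIRT5 (370 nM) with 0.88 mM succinyl-lysine peptide and 0.8 mM β-NAD⁺ in 50 mM Hepes pH 8.0, 137 mM NaCl, 2.7 mM KCl, 1 mM MgCl₂, 1 mM DTT; 5 min at 37 °C. Stopped with 100 mM HCl/0.16 M acetic acid; C18 HPLC at 214 nm, turnover <10%; IC50 by Dixon plot.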

[5] = target: NAD-dependent protein deacylase sirtuin-6 (Homo sapiens, UniProt Q8N6T7); experiment: Inhibition of His6-tagged human SIRT6 demyristoylation activity using myristoyl-lysine substrate in presence of beta-NAD+ after 12 mins by reversed-phase HPLC analysis
Outline: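 His₆-SIRT6 (313 nM) with 0.02 mM myristoyl-lysine peptide and 0.2 mM β-NAD⁺ in Hepes pH 8.0 buffer with NaCl, KCl, MgCl₂ and 1 mM DTT; 12 min at 37 °C. Acid quench, C18 HPLC at 214 nm, turnover <10%; IC50 from Dixon plots.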

[6] = target: T4, NAD-dependent protein deacetylase sirtuin-7 (Homo sapiens, UniProt Q9NRC8); experiment: Inhibition of tRNA-activated His6-tagged human SIRT7 deacetylation activity using acetyl-lysine as substrate in presence of beta-NAD+ after 30 mins by reversed-phase HPLC analysis
T4 sequence (Q9NRC8 whole entry): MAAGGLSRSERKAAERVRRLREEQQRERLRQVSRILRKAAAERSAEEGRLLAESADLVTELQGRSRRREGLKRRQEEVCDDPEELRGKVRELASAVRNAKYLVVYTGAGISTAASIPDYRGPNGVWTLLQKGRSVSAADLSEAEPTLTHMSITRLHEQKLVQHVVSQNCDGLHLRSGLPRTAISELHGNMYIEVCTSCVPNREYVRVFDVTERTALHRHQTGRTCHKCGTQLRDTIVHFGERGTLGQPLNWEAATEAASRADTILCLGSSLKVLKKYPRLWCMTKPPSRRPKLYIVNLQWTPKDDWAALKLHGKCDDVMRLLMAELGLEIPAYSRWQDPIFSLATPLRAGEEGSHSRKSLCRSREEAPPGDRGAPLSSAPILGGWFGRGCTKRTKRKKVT
Outline: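 His₆-SIRT7 (570 nM) with yeast tRNA (3-fold molar excess over enzyme) and RNase inhibitor (~1 U/μL). Substrate: 1.8 mM H3 12-24 K18-acetyl peptide with 3 mM β-NAD⁺, in 50 mM Hepes pH 8.0, 150 mM NaCl, 1 mM DTT, no KCl or MgCl₂; 30 min at 37 °C. Acid quench, C18 HPLC at 214 nm; IC50 by Dixon plot.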

[7] = Enzymatic stability assessed as pronase (unknown origin)-mediated compound hydrolysis at pH 7.3 measured up to 30 mins by HPLC method; format: ADME, Homo sapiens; settings: buffer, pH 7.3, 0.5 h
Outline: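 Compound solution in water (160 μM) mixed 1:1 with Streptomyces griseus pronase (8 ng/μL) in 100 mM Tris·HCl pH 7.3 at 37 °C. Aliquots quenched with 1.0 M acetic acid at 0, 2.5, 5, 10, 20 and 30 min, then C18 RP-HPLC at 214 nm; mean of two measurements.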

[8] = target: T5, NAD-dependent protein deacetylase sirtuin-1 (Homo sapiens) (UniProt Q96EB6); experiment: Inhibition of SIRT1 deacetylation activity in human HCT116 cells assessed as increase in acetylated p53 K382 level by Western blot analysis; format: cell-based; settings: HCT-116
T5 sequence (whole entry): T1 sequence (Q96EB6 whole entry)
Outline: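 HCT116 cells (5 x 10⁵) in McCoy 5A with 10% FBS, treated 8 h at 37 °C at 0, 0.5, 2, 10, 50 and 100 μM final (water stock). Lysates run on SDS-PAGE, transferred to PVDF, probed with anti-acetyl-p53 K382 and anti-p53, HRP secondary, ECL detection.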

MCF7 [9] = experiment: Antiproliferative activity against human MCF7 cells assessed as cell growth inhibition measured up to 72 hrs by MTT assay; format: functional, cell-based
Outline: (§2)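 MCF-7 cells, 5 x 10³ per well, grown overnight in DMEM with 10% FBS, then exposed at 37 °C to 0, 5, 12.5, 25, 50 or 100 μM final (water stock) for 24, 48 or 72 h. Afterwards, PBS wash, MTT at 0.5 mg/mL final for 4 h at 37 °C, DMSO solubilization, absorbance at 568 nm; mean of five measurements.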

SK-MEL-2 = experiment: Antiproliferative activity against human SK-MEL-2 cells assessed as cell growth inhibition measured up to 72 hrs by MTT assay; format: functional, cell-based
Outline: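 SK-MEL-2 melanoma cells, 5 x 10³ per well, grown overnight in MEM with 10% FBS, then exposed at 37 °C to 0, 5, 12.5, 25, 50 or 100 μM final (water stock) for 24, 48 or 72 h. Afterwards, PBS wash, MTT at 0.5 mg/mL final for 4 h at 37 °C, DMSO solubilization, A568 read; mean of five measurements.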

MCF7 [10] = experiment: Antiproliferative activity against human MCF7 cells assessed as cell growth inhibition at 100 uM measured after 72 hrs by MTT assay relative to control; format: functional; settings: MCF7, 72 h, read-out: GI; outline: as §2

NAD-dependent protein deacylase sirtuin-5, mitochondrial, sequence (Q9NXA8 whole entry): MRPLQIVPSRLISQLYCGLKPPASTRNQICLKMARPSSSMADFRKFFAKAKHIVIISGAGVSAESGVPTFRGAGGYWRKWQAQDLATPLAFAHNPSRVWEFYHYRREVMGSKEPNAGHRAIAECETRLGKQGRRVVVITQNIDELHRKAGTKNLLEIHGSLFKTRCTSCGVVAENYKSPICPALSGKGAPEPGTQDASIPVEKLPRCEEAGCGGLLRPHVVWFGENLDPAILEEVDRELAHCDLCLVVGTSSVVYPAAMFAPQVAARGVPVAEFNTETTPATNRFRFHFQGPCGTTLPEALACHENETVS
NAD-dependent protein deacylase sirtuin-6, sequence (Q8N6T7 whole entry): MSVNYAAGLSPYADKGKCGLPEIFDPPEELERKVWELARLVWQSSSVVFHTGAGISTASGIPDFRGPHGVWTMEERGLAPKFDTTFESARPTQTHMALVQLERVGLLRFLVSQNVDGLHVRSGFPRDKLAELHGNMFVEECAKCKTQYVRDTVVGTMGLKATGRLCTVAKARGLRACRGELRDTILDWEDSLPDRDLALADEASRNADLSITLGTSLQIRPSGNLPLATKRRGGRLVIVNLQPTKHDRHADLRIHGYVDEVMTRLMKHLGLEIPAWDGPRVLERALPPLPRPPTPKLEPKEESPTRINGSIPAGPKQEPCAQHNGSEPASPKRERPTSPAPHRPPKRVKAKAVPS

| Compound | IC50 [1] | IC50 [2] | IC50 [3] | further results |
| --- | --- | --- | --- | --- |
| CSCC[C@@H]1NC(=O)[C@@H](NC(=O)[C@H](CCCCNC(C)=S)NC(=O)[C@H](CCCCN)NC(=O)[C@H](Cc2c[nH]cn2)NC(C)=O)Cc2ccc(cc2)OCCCCCCCNC1=O | 22600 nM | 25.5 µM | 217000 nM |  |
| CSCC[C@@H]1NC(=O)[C@@H](NC(=O)[C@H](CCCCNC(C)=S)NC(=O)[C@H](CCCCN)NC(=O)[C@H](Cc2c[nH]cn2)NC(C)=O)Cc2ccc(cc2)OCCCCCCCCCCNC1=O | 56700 nM | 17.9 µM | 13100 nM |  |
| CSCC[C@@H]1NC(=O)[C@@H](NC(=O)[C@H](CCCCNC(C)=S)NC(=O)[C@H](CCCCN)NC(=O)[C@H](Cc2c[nH]cn2)NC(C)=O)Cc2ccc(cc2)OCCCNC1=O | 34300 nM | 60.8 µM |  |  |
| CC/C(=C(\c1ccccc1)c1ccc(OCCN(C)C)cc1)c1ccccc1 [TAMOXIFEN] |  |  |  | inhibition of growth at 100 µM (MCF7 [10]): > 80% |
| CSCC[C@@H]1NC(=O)[C@@H](NC(=O)[C@H](CCCCNC(C)=S)NC(=O)[C@H](CCCCN)NC(=O)[C@H](Cc2c[nH]cn2)NC(C)=O)Cc2ccc(cc2)OCCCCCNC1=O | 13600 nM | 115 µM |  |  |

More lines, main results first:

| IC50 [1] | IC50 [2] | IC50 [3] | Compound | further results |
| --- | --- | --- | --- | --- |
| 540 nM | 0.253 µM | 720 nM | CSCC[C@@H]1NC(=O)[C@@H](NC(=O)[C@H](CCCCNC(C)=S)NC(=O)[C@@H]2Cc3ccc(cc3)OCCCC(=O)N[C@@H](Cc3c[nH]cn3)C(=O)N2)Cc2ccc(cc2)OCCCCCNC1=O | IC50 [4]: 443 µM; IC50 [5]: 390 µM; IC50 [6]: 78.9 µM; Stability [7]: Stable; inhibition [8]: Dose-dependent effect; Activity (MCF7 [9]): Dose-dependent effect; Activity (SK-MEL-2): Dose-dependent effect |
| 171 nM | 0.68 µM | 750 nM | CSCC[C@H](NC(=O)[C@H](CC(C)C)NC(=O)[C@H](CCCCNC(C)=S)NC(=O)[C@@H]1Cc2ccc(cc2)OCCCC(=O)N[C@@H](Cc2c[nH]cn2)C(=O)N1)C(N)=O |  |
| 646 nM | 1.03 µM |  | CSCC[C@H](NC(=O)[C@H](CC(C)C)NC(=O)[C@H](CCCCNC(C)=S)NC(=O)[C@@H]1Cc2ccc(cc2)OCCCCCC(=O)N[C@@H](Cc2c[nH]cn2)C(=O)N1)C(N)=O |  |
| 1250 nM | 4.31 µM | 1100 nM | CSCC[C@H](NC(=O)[C@H](CC(C)C)NC(=O)[C@H](CCCCNC(C)=S)NC(=O)[C@@H]1Cc2ccc(cc2)OCCCCCCCCCCC(=O)N[C@@H](Cc2c[nH]cn2)C(=O)N1)C(N)=O |  |
| 673 nM | 1.33 µM |  | CSCC[C@H](NC(=O)[C@H](CC(C)C)NC(=O)[C@H](CCCCNC(C)=S)NC(=O)[C@@H]1Cc2ccc(cc2)OCCCCCCCC(=O)N[C@@H](Cc2c[nH]cn2)C(=O)N1)C(N)=O |  |
